From ChEMBL document CHEMBL4049431 (J Med Chem, 2017)
pEC50: −log10 of the molar value. Active and inactive are the calls of the source.

Columns and labels:
[1] = target: T1, Kappa-type opioid receptor (Homo sapiens, UniProt P41145); assay: Agonist activity at human kappa-type opioid receptor expressed in CHO-K1 cells assessed as forskolin-induced cAMP accumulation after 30 mins in presence of forskolin by luminescence-based HitHunter cAMP assay; type: functional, cell-based
Summary of the method: (§1)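 CHO-K1 cells expressing the receptor were kept at 37 °C in 5% CO2. cAMP data were normalized to vehicle and forskolin-only controls. Each compound was run in triplicate in parallel assays in ≥2 independent experiments. EC50 and Emax came from sigmoidal nonlinear regression and were averaged across experiments as mean ± SEM.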

[2] = target: T1, Kappa-type opioid receptor; assay: Agonist activity at human kappa-type opioid receptor expressed in CHO-K1 cells assessed as forskolin-induced cAMP accumulation up to 10 uM after 30 mins in presence of forskolin by luminescence-based HitHunter cAMP assay; type: functional, cell-based; summary of the method: as §1
Mus musculus [3] = assay: Analgesic activity in sc dosed B6-SJL mouse assessed as increase in tail withdrawal latency measured 30 mins post each dose by warm water tail withdrawal assay; type: functional; conditions: 0.5 h
Summary of the method: (§2)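 Vehicle was DMSO:Tween-80:saline 2:1:7. Tail-withdrawal latency in 50 °C water (10 s cutoff) was recorded 30 min after each dose.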

Liver = assay: Metabolic stability in IGS Sprague-Dawley rat liver microsomes at 10 uM measured at 2.5 hrs in absence of NADPH by LC-MS analysis; type: ADME, microsome
Summary of the method: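 Incubation used rat liver microsomes (0.25 mg/mL) in 50 mM potassium phosphate, 2 mM MgCl2, pH 7.4, at 37 °C, with 10 μM compound final and buffer in place of NADPH. Samples were quenched in MeCN/1% formic acid with tolbutamide, then quantified by LCMS.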

Mus musculus [4] = assay: Analgesic activity in formalin-induced B6-SJL mouse pain model assessed as inhibition of nociceptive response at 2 mg/kg, ip preincubated for 10 mins followed by formalin injection measured at 10 mins in presence of kappa-type opioid receptor antagonist nor-BNI; type: functional, organism-based
Summary of the method: (§3)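 nor-BNI (10 mg/kg, sc) was given 24 h before ip agonist (DMSO:Tween-80:saline 2:1:7). After 10 min, 20 μL of 2% formalin was injected intradermally into the right hind paw.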

[5] = target: Delta-type opioid receptor (Homo sapiens) (UniProt P41143); assay: Agonist activity at human delta-type opioid receptor expressed in CHO-K1 cells assessed as forskolin-induced cAMP accumulation up to 10 uM after 30 mins in presence of forskolin by luminescence-based HitHunter cAMP assay; type: functional, cell-based; summary of the method: as §1
Mus musculus [6] = assay: Analgesic activity in formalin-induced B6-SJL mouse pain model assessed as inhibition of inflammatory response AUC at 2 mg/kg, ip preincubated for 10 mins followed by formalin injection measured at 15 to 60 mins; type: functional, organism-based
Summary of the method: (§4)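 Mice habituated to the test box received agonist ip in DMSO:Tween-80:saline (2:1:7). Ten min later, 20 μL of 2% formalin was injected intradermally into the right hind footpad. Video ran for 60 min, scored every 5 s (weight-bearing scale 0–3) by a blinded analyst and averaged per 5 min.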

Mus musculus [7] = assay: Analgesic activity in formalin-induced B6-SJL mouse pain model assessed as inhibition of inflammatory response AUC at 2 mg/kg, ip preincubated for 10 mins followed by formalin injection measured at 15 to 60 mins in presence of kappa-type opioid receptor antagonist nor-BNI; type: functional, organism-based; summary of the method: as §3
Mus musculus [8] = assay: Analgesic activity in formalin-induced B6-SJL mouse pain model assessed as inhibition of nociceptive response AUC at 2 mg/kg, ip preincubated for 10 mins followed by formalin injection measured up to 15 mins; type: functional, organism-based; summary of the method: as §4
Mus musculus [9] = assay: Analgesic activity in B6-SJL mouse assessed as increase in tail withdrawal latency at 2 mg/kg, ip measured up to 10 to 30 mins by warm water tail withdrawal assay; type: functional, organism-based
Summary of the method: (§5)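 Adult male mice (25−35 g) were habituated to restrainers over four days. Drug or vehicle (DMSO:Tween-80:saline 2:1:7) was given ip. One-third of the tail was immersed in 50 °C water, with a 10 s cutoff. Baseline was the mean of three latencies. Readings were taken at 5–120 min. %MPE was calculated against pretreatment latency; n = 8−9 per group.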

[10] = Metabolic stability in IGS Sprague-Dawley rat liver microsomes assessed as CYP450-mediated oxidative metabolism at 10 uM measured at 2.5 hrs in presence of NADPH by LC-MS analysis; type: ADME
Summary of the method: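 Rat liver microsomes (0.25 mg/mL) in 50 mM potassium phosphate with 2 mM MgCl2, pH 7.4, were prewarmed to 37 °C. Compound (10 μM final) and NADPH (1 mM final) were added. Samples were quenched in MeCN with 1% formic acid containing tolbutamide, centrifuged and analysed by LCMS.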

Mus musculus [11] = assay: Analgesic activity in B6-SJL mouse assessed as increase in tail withdrawal latency at 0.3 to 10 mg/kg, sc measured 30 mins post each dose by warm water tail withdrawal assay; type: functional; conditions: 0.5 h; summary of the method: as §2
Mus musculus [12] = assay: Analgesic activity in formalin-induced B6-SJL mouse pain model assessed as inhibition of inflammatory response at 2 mg/kg, ip preincubated for 10 mins followed by formalin injection measured at 20 to 45 mins; type: functional, organism-based; summary of the method: as §4
[13] = target: Mu-type opioid receptor (Homo sapiens) (UniProt P35372); assay: Agonist activity at human mu-type opioid receptor expressed in CHO-K1 cells assessed as forskolin-induced cAMP accumulation up to 10 uM after 30 mins in presence of forskolin by luminescence-based HitHunter cAMP assay; type: functional, cell-based; summary of the method: as §1
Mus musculus [14] = assay: Analgesic activity in formalin-induced B6-SJL mouse pain model assessed as inhibition of inflammatory response at 2 mg/kg, ip preincubated for 10 mins followed by formalin injection measured at 20 to 45 mins in presence of kappa-type opioid receptor antagonist nor-BNI; type: functional, organism-based; summary of the method: as §3
Mus musculus [15] = assay: Analgesic activity in formalin-induced B6-SJL mouse pain model assessed as inhibition of nociceptive response at 2 mg/kg, ip preincubated for 10 mins followed by formalin injection measured at 10 mins; type: functional, organism-based; summary of the method: as §4
Mus musculus [16] = assay: Antiinflammatory activity in B6-SJL mouse assessed as reduction in formalin-induced paw edema at 2 mg/kg, ip preincubated for 10 mins followed by formalin injection measured at 60 mins; type: functional, organism-based
Summary of the method: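 Right hind paw height, width and depth were measured by calipers before ip drug or vehicle (DMSO:Tween-80:saline 2:1:7). Intradermal 2% formalin (20 μL) followed 10 min later, and measurements were repeated at 60 min. One-way ANOVA with Bonferroni tests; n = 7 per group.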

Mus musculus [17] = assay: Analgesic activity in formalin-induced B6-SJL mouse pain model assessed as inhibition of nociceptive response AUC at 2 mg/kg, ip preincubated for 10 mins followed by formalin injection measured up to 15 mins in presence of kappa-type opioid receptor antagonist nor-BNI; type: functional, organism-based; summary of the method: as §3
Mus musculus [18] = assay: Analgesic activity in B6-SJL mouse assessed as increase in tail withdrawal latency at 2 mg/kg, ip measured up to 5 to 30 mins by warm water tail withdrawal assay; type: functional, organism-based; summary of the method: as §5
Mus musculus [19] = assay: Analgesic activity in formalin-induced B6-SJL mouse pain model assessed as inhibition of inflammatory response at 2 mg/kg, ip preincubated for 10 mins followed by formalin injection measured at 20 to 50 mins; type: functional, organism-based; summary of the method: as §4
Mus musculus [20] = assay: Analgesic activity in formalin-induced B6-SJL mouse pain model assessed as inhibition of nociceptive response at 2 mg/kg, ip preincubated for 10 mins followed by formalin injection measured at 5 to 10 mins; type: functional, organism-based; summary of the method: as §4

Chain of Delta-type opioid receptor (Homo sapiens) (P41143 whole entry): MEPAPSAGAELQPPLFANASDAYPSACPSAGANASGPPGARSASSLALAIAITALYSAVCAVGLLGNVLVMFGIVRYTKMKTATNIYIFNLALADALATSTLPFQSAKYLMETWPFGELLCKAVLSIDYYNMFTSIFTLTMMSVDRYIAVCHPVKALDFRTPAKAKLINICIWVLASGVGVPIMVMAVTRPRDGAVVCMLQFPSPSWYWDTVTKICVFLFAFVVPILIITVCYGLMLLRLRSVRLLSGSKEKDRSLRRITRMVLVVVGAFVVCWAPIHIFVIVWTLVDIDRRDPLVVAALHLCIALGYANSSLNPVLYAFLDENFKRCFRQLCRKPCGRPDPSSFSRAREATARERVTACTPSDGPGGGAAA
T1 sequence (P41145 whole entry): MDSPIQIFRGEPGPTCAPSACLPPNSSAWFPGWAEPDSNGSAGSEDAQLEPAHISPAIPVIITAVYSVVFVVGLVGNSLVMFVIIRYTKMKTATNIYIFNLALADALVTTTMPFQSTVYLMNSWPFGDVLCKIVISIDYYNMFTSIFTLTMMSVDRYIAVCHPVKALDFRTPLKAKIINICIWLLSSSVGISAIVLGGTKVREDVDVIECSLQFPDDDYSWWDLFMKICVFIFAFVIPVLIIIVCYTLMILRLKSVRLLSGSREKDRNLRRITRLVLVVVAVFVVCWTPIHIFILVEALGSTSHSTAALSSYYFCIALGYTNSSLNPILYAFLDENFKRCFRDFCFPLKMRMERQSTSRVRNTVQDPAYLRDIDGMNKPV
Chain of Mu-type opioid receptor (Homo sapiens) (P35372 whole entry): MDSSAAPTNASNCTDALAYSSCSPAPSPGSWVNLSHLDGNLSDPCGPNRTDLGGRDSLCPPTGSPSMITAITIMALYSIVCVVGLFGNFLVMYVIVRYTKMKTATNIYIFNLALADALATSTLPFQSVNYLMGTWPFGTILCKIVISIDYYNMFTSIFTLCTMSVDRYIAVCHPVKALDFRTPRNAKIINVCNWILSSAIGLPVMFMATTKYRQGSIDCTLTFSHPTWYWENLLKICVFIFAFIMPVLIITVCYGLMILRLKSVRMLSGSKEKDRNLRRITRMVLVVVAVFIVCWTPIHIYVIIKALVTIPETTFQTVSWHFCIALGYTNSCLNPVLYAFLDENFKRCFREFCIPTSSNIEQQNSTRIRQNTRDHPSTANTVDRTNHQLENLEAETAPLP

Row | Structure (SMILES) | pEC50 [1] | Emax [2] [%] | Emax [5] [%] | Emax [13] [%] | other results
1 | COC(=O)[C@H]1[C@](C)([C@@H](CC(=O)O)C(=O)OC)CC[C@H]2C(=O)O[C@H](c3ccoc3)C[C@]12C | < 5.00 | 0 | – | – | –
2 | COC(=O)[C@@H]1C[C@]2(CCC(=O)O2)C(=O)[C@H]2[C@@]1(C)CC[C@H]1C(=O)O[C@H](c3ccoc3)C[C@]21C | 9.22 | 100 | 0 | 0 | ED50 (Mus musculus [3]): 0.759 mg/kg; Stability (Liver): Stable; inhibition (Mus musculus [4]): inactive; inhibition (Mus musculus [6]): Active; inhibition (Mus musculus [7]): inactive; inhibition (Mus musculus [8]): Active; Activity (Mus musculus [9]): Active; Stability [10]: Stable; Emax (Mus musculus [11]): 62.4%; inhibition (Mus musculus [12]): Active; inhibition (Mus musculus [14]): inactive; inhibition (Mus musculus [15]): Active; inhibition (Mus musculus [16]): Active; inhibition (Mus musculus [17]): inactive
3 | COC(=O)[C@@H]1CCC(=O)[C@H]2[C@@]1(C)CC[C@H]1C(=O)O[C@H](c3ccoc3)C[C@]21C | < 5.00 | 0 | – | – | –
4 | COC(=O)[C@@H]1C[C@H](OC(C)=O)C(=O)[C@H]2[C@@]1(C)CC[C@H]1C(=O)O[C@H](c3ccoc3)C[C@]21C [SALVINORIN A] | – | – | 0 | 0 | ED50 (Mus musculus [3]): 1.28 mg/kg; Stability (Liver): Stable; inhibition (Mus musculus [6]): Active; inhibition (Mus musculus [8]): Active; Activity (Mus musculus [18]): Active; inhibition (Mus musculus [19]): Active; Stability [10]: Stable; Emax (Mus musculus [11]): 100%; inhibition (Mus musculus [20]): Active; inhibition (Mus musculus [16]): Active
5 | COC(=O)[C@@H]1CC(=O)C(O)=C2[C@@]1(C)CC[C@H]1C(=O)O[C@H](c3ccoc3)C[C@]21C | < 5.00 | 0 | – | – | –
6 | COC(=O)[C@@H]1C[C@H](O)C(=O)[C@H]2[C@@]1(C)CC[C@H]1C(=O)O[C@H](c3ccoc3)C[C@]21C | – | 100 | 0 | 0 | –
7 | COC(=O)[C@H]1[C@](C)([C@@H](CCO)C(=O)OC)CC[C@H]2C(=O)O[C@H](c3ccoc3)C[C@]12C | < 5.00 | 0 | – | – | –
8 | COC(=O)[C@H]1[C@](C)([C@@H](CC(OC)OC)C(=O)OC)CC[C@H]2C(=O)O[C@H](c3ccoc3)C[C@]12C | 7.93 | 100 | 0 | 0 | –
9 | COC(=O)[C@H]1[C@](C)([C@@H](CCOC(C)=O)C(=O)OC)CC[C@H]2C(=O)O[C@H](c3ccoc3)C[C@]12C | 7.89 | 100 | 0 | 0 | –
10 | COC(=O)[C@H]1[C@](C)([C@@H](CC=O)C(=O)OC)CC[C@H]2C(=O)O[C@H](c3ccoc3)C[C@]12C | 7.52 | 100 | 0 | 0 | –
